Source: PubChem BioAssay
Activity calls are given as the source filed them.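 The calls were made as follows, unless noted: active = Her2 level under about 52% in both replicate screens, with viability over 70% of control (limit read from the data); inconclusive = Her2 under the limit in one screen only, or viability under 70%; inactive = Her2 level above the set limit.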

Key:
[1] = Her2 expression decrease, cell viability multiplex – SKBR3 breast tumor cells, AlphaScreen, ATP viability, primary screen (AID 461); conditions: SKBR3 Her2 protein level, 18-24 h, measured here: SKBR3 viability, ATP luminescence, at 10 µM;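 as to Her2 level: lower value means less Her2 protein in the cells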;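 as to viability: percent of carrier control wells set as 100% viability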
[2] = target: Receptor tyrosine-protein kinase erbB-2 (Homo sapiens) (UniProt P04626); experiment: as above; conditions: 18-24 h, at 10 µM, stronger effect = lower value
[3] = reduced viability of SK-BR-3 breast cancer cells – cell-based, 24 h, human, pilot screen (AID 572;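 active = viability at or below 10% of carrier control in both of two separate runs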;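 also: compound exposure lasted between 18 and 24 h rather than exactly 24 h; 100% = carrier-treated control wells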); conditions: SK-BR-3 viability, CellTiter-Glo luminescence, at 10 µM, stronger effect = lower value
[4] = HUVEC growth inhibition – cell-based, human, primary screen (AID 575;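 active = viability at or below 30% in both replicate assays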;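 also: 100% = median of untreated cell wells with 0.1% DMSO on each plate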); conditions: HUVEC proliferation, CellTiter-Glo luminescence, 72 h; at 10 µM; stronger effect = lower value
Method in brief: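 Assay system: primary human umbilical vein endothelial cells / Buffer or medium: endothelial basal medium with 2% FBS plus growth supplements / Compound dosing: one dose, 10 µM final, 0.1% DMSO / Timing: 72 h treatment at 37 °C / Signal: CTG luminescence / Benchmarks: 32 DMSO-only cell-control wells (high), 32 MePR drug-control wells (low) per plate / Plate: collagen-coated 384-well format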

[5] = H69AR cell proliferation blockers – human, duplicate replicates, primary screen (AID 580;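 active = viability at or under a set limit in both replicates, limit being median viability minus 3 SD, cut at about 48% in these data, passing the limit was not always enough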;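 also: 100% = mean luminescence of untreated wells and 0% = no signal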); conditions: H69AR lung tumor cells viability, ATP luminescence, 72 h; at 10 µM; stronger effect = lower value
[6] = MRP1 drug-resistance reversers in H69AR cells – cell-based, doxorubicin co-treatment, pilot screen (AID 601;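 active = viability loss from added drug above about 55%, and viability with drug at most 40%, in both replicates, limit read from the data, passing the limit was not always enough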); conditions: CellTiter-Glo, 72 h, at 10 µM; for differential viability (reversal): stronger effect = higher value
[7] = yeast transport mutant growth inhibition pilot in 384-well plates, post-Golgi transport modulator project (AID 636; in the data active = inhibition above about 31%); conditions: absorbance 615 nm, about 18 h, stronger effect = higher value
[8] = growth suppression of yeast trafficking mutant, preliminary HTS, modulators of trafficking downstream of Golgi apparatus project, 1536-format plate, OD 615 nm (AID 637; in the data active = inhibition above about 30%); conditions: yeast transport mutant growth, absorbance 615 nm, 18 h; stronger effect = higher value
[9] = H69AR cells + 2 uM doxorubicin, measured here: viability with 2 uM doxorubicin, stronger effect = lower value
[10] = H69AR cells, compound alone cytotoxicity

Chain of Receptor tyrosine-protein kinase erbB-2 (Homo sapiens) (P04626 whole entry, looked up): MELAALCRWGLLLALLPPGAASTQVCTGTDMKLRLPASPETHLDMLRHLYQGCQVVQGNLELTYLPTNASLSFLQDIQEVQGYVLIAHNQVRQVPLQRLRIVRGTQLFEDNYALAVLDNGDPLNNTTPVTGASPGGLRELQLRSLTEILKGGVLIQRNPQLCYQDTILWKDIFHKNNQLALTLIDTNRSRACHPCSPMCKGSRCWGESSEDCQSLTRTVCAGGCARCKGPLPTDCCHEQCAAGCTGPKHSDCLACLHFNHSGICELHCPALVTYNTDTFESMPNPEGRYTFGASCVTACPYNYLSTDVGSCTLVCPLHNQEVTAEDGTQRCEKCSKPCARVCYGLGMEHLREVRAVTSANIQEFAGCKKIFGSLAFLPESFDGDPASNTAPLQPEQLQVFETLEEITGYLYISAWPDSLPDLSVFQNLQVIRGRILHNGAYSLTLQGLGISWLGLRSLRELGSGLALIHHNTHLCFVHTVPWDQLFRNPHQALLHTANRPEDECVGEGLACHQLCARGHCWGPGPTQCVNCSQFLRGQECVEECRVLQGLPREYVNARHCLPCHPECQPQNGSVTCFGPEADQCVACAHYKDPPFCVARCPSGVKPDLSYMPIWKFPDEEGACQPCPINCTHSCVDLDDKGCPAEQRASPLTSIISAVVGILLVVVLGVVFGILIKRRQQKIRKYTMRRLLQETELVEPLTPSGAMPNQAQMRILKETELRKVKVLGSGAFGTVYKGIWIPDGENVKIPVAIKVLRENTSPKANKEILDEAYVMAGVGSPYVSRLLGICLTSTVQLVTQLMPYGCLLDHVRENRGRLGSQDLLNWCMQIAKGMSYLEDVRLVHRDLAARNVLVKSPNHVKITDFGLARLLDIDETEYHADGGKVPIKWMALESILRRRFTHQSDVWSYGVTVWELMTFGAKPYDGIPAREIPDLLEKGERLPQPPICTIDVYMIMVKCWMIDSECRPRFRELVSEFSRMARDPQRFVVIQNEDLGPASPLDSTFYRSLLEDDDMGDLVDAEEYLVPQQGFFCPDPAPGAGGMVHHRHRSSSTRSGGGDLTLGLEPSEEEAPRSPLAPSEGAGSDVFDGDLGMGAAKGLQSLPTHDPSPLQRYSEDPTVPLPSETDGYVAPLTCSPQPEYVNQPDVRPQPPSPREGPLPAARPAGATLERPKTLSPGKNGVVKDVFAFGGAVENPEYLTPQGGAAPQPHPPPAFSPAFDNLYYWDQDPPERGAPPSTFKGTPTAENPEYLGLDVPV

Row | Compound | viability [1] [%] | Her2 level [2] | viability [3] | viability [4] | viability [5] | differential viability (reversal) ([6]; H69AR cells + 2 uM doxorubicin) | viability [6, 9] [%] | viability [6, 10] [%] | inhibition [7] | inhibition [8]
1 | CCS(=O)(=O)N1CCC(C(=O)NCCc2ccc(C)cc2)CC1 | 99 | 106% (inactive) | 99% (inactive) | 100% (inactive) | 89.3% (inactive) | 7.41% (inactive) | 81.9 | 89.3 | -2.6% (inactive) | -9.68% (inactive)
2 | C[C@H](NC(=O)OC(C)(C)C)C(=O)NCC1CCC(C(=O)O)CC1 (stereo not given in full) | 101 | 97% (inactive) | 101% (inactive) | 103% (inactive) | 108% (inactive) | 11.7% (inactive) | 96.4 | 108 | -5.73% (inactive) | -1.29% (inactive)
3 | COc1ccc(S(=O)(=O)C(C#N)c2nc3ccccc3nc2N2CCCC(C)C2)cc1 (stereo not given) | 112 | 102% (inactive) | 112% (inactive) | 51.2% (inactive) | 75.5% (inactive) | -10.6% (inactive) | 86 | 75.5 | -2.21% (inactive) | 6.67% (inactive)
4 | CC(C)(C)OC(=O)NC(CCNC=C1C(=O)OC(C)(C)OC1=O)C(=O)O (stereo not given) | 105 | 92.5% (inactive) | 105% (inactive) | 104% (inactive) | 101% (inactive) | 11.6% (inactive) | 89.2 | 101 | -7.03% (inactive) | -3.5% (inactive)
5 | CCOC(=O)N1CCN(C(=O)C2c3cc(OC)c(OC)cc3C(=O)N3CCc4ccccc4C23)CC1 (stereo not given) | 116 | 97% (inactive) | 116% (inactive) | 102% (inactive) | 95.7% (inactive) | -0.775% (inactive) | 96.4 | 95.7 | -6.4% (inactive) | 0.49% (inactive)
6 | COc1cccc(OCC(O)CN2CCN(CCO)CC2)c1 (stereo not given) | 92.5 | 96% (inactive) | 92.5% (inactive) | 101% (inactive) | 93.2% (inactive) | 1.65% (inactive) | 91.6 | 93.2 | 1.18% (inactive) | 6.39% (inactive)
7 | O=C(CCOc1ccccc1)NCc1ccccc1 | 122 | 102% (inactive) | 122% (inactive) | 89.9% (inactive) | 89.6% (inactive) | -0.41% (inactive) | 90 | 89.6 | 4.03% (inactive) | 28.9% (inactive)
8 | CCN(CC)CCN1C(=O)C(=O)/C(=C(/O)c2c(C)[nH]c(C(=O)OC)c2C)C1c1ccccc1OC (stereo not given) | 104 | 117% (inactive) | 104% (inactive) | 84.6% (inactive) | 68.3% (inactive) | -21.3% (inactive) | 89.5 | 68.3 | -0.26% (inactive) | -4.5% (inactive)
9 | CC(C)N(C=O)C1(C(=O)NC2CCCCC2)CCCCC1 | 100 | 106% (inactive) | 100% (inactive) | 97.9% (inactive) | 112% (inactive) | 13.7% (inactive) | 97.9 | 112 | -0.53% (inactive) | -6.61% (inactive)
10 | Cc1ccc(CN2C(=O)CCC2C(=O)NCC2CCCO2)cc1 (stereo not given) | 90 | 81% (inactive) | 90% (inactive) | 82.8% (inactive) | 103% (inactive) | 5.64% (inactive) | 97.3 | 103 | -1.45% (inactive) | 3.55% (inactive)
11 | COC(=O)c1cc(=O)nc2sc(-c3cccs3)nn12 | 115 | 85% (inactive) | 115% (inactive) | 84% (inactive) | 93.4% (inactive) | 8.2% (inactive) | 85.2 | 93.4 | -4.86% (inactive) | 5.24% (inactive)
12 | Cc1cc(C)c(OCC(=O)Nc2ccc3c(c2)OCO3)cc1C | 106 | 116% (inactive) | 106% (inactive) | 92% (inactive) | 84.5% (inactive) | -3.51% (inactive) | 88 | 84.5 | -4% (inactive) | -11.4% (inactive)
13 | COC(=O)c1ccc(N2C(=O)CC(N3CCN(C(=O)c4ccco4)CC3)C2=O)cc1 (stereo not given) | 86 | 89.5% (inactive) | 86% (inactive) | 85.9% (inactive) | 89.5% (inactive) | -4.23% (inactive) | 93.7 | 89.5 | -3.73% (inactive) | -2.95% (inactive)
14 | Cc1cccc(N2CCN(C(=O)Cn3ccc4ccccc4c3=O)CC2)c1C | 90.5 | 81% (inactive) | 90.5% (inactive) | 94.1% (inactive) | 95% (inactive) | -1.24% (inactive) | 96.2 | 95 | -4.34% (inactive) | -2.91% (inactive)
